Measured values taken from ChEMBL document CHEMBL3745659, “Synthesis and Characterization of 4,11-Diaminoanthra[2,3-b]furan-5,10-diones: Tumor Cell Apoptosis through tNOX-Modulated NAD(+)/NADH Ratio and SIRT1” (J Med Chem, 2015).
The source made the active and inactive calls. No cut-off for these calls is given here.

What was measured:
[1] = Drug uptake in human K562/4 cells at 3 uM incubated for 2 hrs by flow cytometric analysis; assay type: ADME, cell-based; settings: k562/4, 2 h
Outline: (§1)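 K562 and K562/4 cells incubated 2 h with 3 µM compound; uptake measured by flow cytometry as ratios (arbitrary units) of mean fluorescence channels of the histograms; verapamil (10 µM), a Pgp transport blocker, added 30 min before compound where used.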

[2] = molecular target: T1, DNA topoisomerase 1 (Homo sapiens) (UniProt P11387); assay: Inhibition of Top1 (unknown origin)-mediated relaxation of pBR322 DNA at 2.5 uM incubated for 30 mins by ethidium bromide staining-based gel electrophoresis assay
T1 sequence (whole entry): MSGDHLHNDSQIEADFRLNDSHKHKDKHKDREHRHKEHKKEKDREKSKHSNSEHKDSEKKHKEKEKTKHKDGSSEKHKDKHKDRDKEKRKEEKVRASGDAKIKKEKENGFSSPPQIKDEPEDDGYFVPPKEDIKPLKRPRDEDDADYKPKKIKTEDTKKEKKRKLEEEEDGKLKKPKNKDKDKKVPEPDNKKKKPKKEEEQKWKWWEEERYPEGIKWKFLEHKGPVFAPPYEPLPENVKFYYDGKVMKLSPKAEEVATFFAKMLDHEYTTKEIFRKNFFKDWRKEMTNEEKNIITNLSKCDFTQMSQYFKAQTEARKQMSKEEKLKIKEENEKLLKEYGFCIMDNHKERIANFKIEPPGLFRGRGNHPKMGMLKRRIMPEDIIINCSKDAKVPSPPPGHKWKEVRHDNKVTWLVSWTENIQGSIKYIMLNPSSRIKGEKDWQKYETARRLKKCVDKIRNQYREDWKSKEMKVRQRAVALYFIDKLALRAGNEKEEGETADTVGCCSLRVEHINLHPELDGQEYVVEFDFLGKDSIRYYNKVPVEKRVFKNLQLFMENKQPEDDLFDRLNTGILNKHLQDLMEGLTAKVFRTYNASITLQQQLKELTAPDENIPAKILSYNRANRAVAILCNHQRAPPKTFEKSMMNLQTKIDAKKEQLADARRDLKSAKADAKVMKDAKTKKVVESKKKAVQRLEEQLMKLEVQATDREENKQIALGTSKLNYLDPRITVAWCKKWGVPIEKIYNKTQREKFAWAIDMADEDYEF
Outline: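 Supercoiled pBR322 plasmid treated with Top1 without drug or with compound at 0.5, 2.5 or 10 µM; camptothecin as reference; relaxation assessed by gel electrophoresis.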

AGS [3] = assay: Induction of apoptosis in human AGS cells after 24 hrs by annexin V-FITC staining-based flow cytometric analysis; assay type: functional, cell-based
Outline: (§2)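 AGS cells exposed to compound for 24 h; Annexin V-FITC staining and flow cytometry used to give percentage of apoptotic cells; mean ± S.E. from at least three independent experiments.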

AGS [4] = assay: Induction of apoptosis in human AGS cells assessed as necrotic cells at 1 uM after 24 hrs by annexin V-FITC staining-based flow cytometric analysis (Rvb=0.9%); assay type: functional; outline: as §2
AGS [5] = assay: Induction of apoptosis in human AGS cells assessed as early apoptotic cells at 0.05 uM after 24 hrs by annexin V-FITC staining-based flow cytometric analysis (Rvb=7.2%); assay type: functional; outline: as §2
[6] = molecular target: DNA topoisomerase 2-alpha (Homo sapiens) (UniProt P11388); assay: Inhibition of Top2 (unknown origin)-mediated relaxation of pBR322 DNA at 0.1 to 2.5 uM incubated for 30 mins by ethidium bromide staining-based gel electrophoresis assay
Chain of DNA topoisomerase 2-alpha (Homo sapiens) (P11388 whole entry): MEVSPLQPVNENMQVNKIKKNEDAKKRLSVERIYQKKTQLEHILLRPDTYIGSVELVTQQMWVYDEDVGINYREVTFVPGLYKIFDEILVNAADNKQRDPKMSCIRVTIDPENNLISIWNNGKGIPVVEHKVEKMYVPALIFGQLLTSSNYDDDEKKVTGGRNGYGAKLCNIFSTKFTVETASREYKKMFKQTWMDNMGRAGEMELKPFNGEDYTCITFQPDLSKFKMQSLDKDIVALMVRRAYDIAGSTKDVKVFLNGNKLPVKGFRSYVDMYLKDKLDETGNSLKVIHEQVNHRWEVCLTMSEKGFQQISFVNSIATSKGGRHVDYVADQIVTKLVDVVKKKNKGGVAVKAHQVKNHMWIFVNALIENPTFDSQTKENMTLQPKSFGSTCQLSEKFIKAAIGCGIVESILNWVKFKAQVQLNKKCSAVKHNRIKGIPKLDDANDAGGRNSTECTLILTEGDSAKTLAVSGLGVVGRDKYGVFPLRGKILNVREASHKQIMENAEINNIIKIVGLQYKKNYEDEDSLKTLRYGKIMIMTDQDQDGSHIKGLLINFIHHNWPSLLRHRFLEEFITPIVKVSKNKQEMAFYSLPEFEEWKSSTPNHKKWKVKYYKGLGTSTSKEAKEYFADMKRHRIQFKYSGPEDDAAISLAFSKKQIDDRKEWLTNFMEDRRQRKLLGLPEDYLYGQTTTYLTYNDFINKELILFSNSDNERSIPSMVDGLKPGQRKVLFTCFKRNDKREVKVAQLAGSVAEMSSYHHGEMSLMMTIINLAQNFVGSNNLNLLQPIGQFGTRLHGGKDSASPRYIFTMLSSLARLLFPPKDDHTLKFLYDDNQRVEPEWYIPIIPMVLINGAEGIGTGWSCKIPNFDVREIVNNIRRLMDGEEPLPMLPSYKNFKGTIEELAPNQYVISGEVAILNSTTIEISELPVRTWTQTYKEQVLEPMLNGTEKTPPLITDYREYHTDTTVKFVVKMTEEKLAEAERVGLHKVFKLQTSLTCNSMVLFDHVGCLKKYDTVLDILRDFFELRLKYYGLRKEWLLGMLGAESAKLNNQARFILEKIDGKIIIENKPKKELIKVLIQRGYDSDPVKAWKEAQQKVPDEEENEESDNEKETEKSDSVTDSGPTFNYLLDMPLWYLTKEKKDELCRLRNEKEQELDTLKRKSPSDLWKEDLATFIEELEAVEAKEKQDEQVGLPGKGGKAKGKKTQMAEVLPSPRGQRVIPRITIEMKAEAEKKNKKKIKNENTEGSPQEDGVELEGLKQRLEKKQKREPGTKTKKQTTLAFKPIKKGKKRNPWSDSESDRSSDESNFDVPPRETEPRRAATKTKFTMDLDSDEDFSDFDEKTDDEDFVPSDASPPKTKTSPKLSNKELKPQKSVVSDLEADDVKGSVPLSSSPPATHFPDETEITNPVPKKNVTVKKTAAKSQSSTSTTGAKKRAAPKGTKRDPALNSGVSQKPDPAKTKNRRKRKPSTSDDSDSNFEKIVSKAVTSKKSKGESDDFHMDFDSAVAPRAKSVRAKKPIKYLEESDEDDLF

AGS [7] = assay: Downregulation of tNOX protein level in human AGS cells at 0.1 to 0.5 uM after 24 hrs by Western blot analysis; assay type: functional, cell-based
AGS [8] = assay: Downregulation of Bid protein level in human AGS cells after 24 hrs by Western blot analysis; assay type: functional, cell-based
[9] = Drug uptake in human K562/4 cells at 3 uM incubated for 2 hrs in presence of verapamil by flow cytometric analysis; assay type: ADME, cell-based; settings: k562/4, 2 h; outline: as §1
AGS [10] = assay: Induction of apoptosis in human AGS cells assessed as necrotic cells at 0.05 uM after 24 hrs by annexin V-FITC staining-based flow cytometric analysis (Rvb=0.9%); assay type: functional; outline: as §2
MRC5 = assay: Antiproliferative activity against human MRC5 cells after 72 hrs by cell impedance based study; settings: MRC5, 72 h
CCRF-CEM = assay: Antiproliferative activity against human CEM cells after 72 hrs by MTT assay; assay type: functional, cell-based
AGS [11] = assay: Induction of apoptosis in human AGS cells assessed as early apoptotic cells at 0.1 uM after 24 hrs by annexin V-FITC staining-based flow cytometric analysis (Rvb=7.2%); assay type: functional; outline: as §2
AGS [12] = assay: Upregulation of phosphorylated p53 level in human AGS cells at 1 and 5 uM after 24 hrs by Western blot analysis; assay type: functional, cell-based
K562 = assay: Resistance index, ratio of IC50 for human K562/4 cells to IC50 for human K562 cells; assay type: functional
AGS [13] = assay: Induction of apoptosis in human AGS cells assessed as viable cells at 0.1 uM after 24 hrs by annexin V-FITC staining-based flow cytometric analysis (Rvb=91.5%); assay type: functional; settings: read-out: Activity; outline: as §2
AGS [14] = assay: Upregulation of acetylated p53 level in human AGS cells at 1 and 5 uM after 24 hrs by Western blot analysis; assay type: functional, cell-based
AGS [15] = assay: Induction of apoptosis in human AGS cells assessed as late apoptotic cells at 0.05 uM after 24 hrs by annexin V-FITC staining-based flow cytometric analysis (Rvb=0.3%); assay type: functional; outline: as §2
AGS [16] = assay: Increase in intracellular NAD+/NADH ratio in human AGS cells at 5 uM incubated for 5 mins; assay type: functional, cell-based

Compound: CNCCNc1c2c(c(NCCNC)c3occc13)C(=O)c1ccccc1C2=O
- Drug uptake [1]: Active
- inhibition [2]: Active
- Activity (AGS [3]): Dose-dependent effect
- Activity (AGS [4]): 15.4%
- Activity (AGS [5]): 13%
- inhibition [6]: Active
- Activity (AGS [7]): Active
- Activity (AGS [8]): Active
- Drug uptake [9]: Active
- Activity (AGS [10]): 7.5%
- IC50 (MRC5): 780 nM
- IC50 (CCRF-CEM): 190 nM
- Activity (AGS [11]): 25.1%
- Activity (AGS [12]): Active
- Ratio IC50 (K562): 0.71
- viability at 0.1 µM (AGS [13]): 63.2%
- Activity (AGS [14]): Active
- Activity (AGS [15]): 0.7%
- Activity (AGS [16]): inactive
